Pf Dd2 growth: P. falciparum Dd2 growth inhibitors, primary screen, SYBR Green fluorescence, single dose replicates; AID 1159554, 2015; activity change, % at 10 µM; 72 h; hits give low values; 94,000 tested, 2.3% active; in the data active = activity change below about -80%; inconclusive = no clear call, values can overlap the other calls
T cruzi growth-1: T. cruzi intracellular proliferation inhibitors, primary screen, cell-based, beta-gal Tulahuen parasites, NIH3T3 host, luminescence | T. cruzi beta-gal in NIH3T3, GalScreen luminescence, 90 h | inhibition, % at 8.34 µM | 77,000 tested, 5.9% active | AID 624255, 2012;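 active = mean inhibition above about 93%, with at least 55% of replicates each passing it, limit read from the data, passing the limit was not always enough; inconclusive = only one of those two conditions holds; inactive = neither condition holds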
IDH1 R132H inh: inhibitors of IDH1 R132H reductase, primary screen, biochemical, plate reader, single point | AID 624101, 2012 | Isocitrate dehydrogenase [NADP] cytoplasmic (Homo sapiens), O75874 | inhibition, % at 10 µM | diaphorase/resazurin fluorescence, 60 min | 70,000 tested, 0.18% active; in the data active = inhibition above about 34%; inconclusive = no clear call, values can overlap the other calls; inactive = below about 11%;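 note: 0% = DMSO and 100% = no enzyme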
Target sequence (O75874 whole entry R132H): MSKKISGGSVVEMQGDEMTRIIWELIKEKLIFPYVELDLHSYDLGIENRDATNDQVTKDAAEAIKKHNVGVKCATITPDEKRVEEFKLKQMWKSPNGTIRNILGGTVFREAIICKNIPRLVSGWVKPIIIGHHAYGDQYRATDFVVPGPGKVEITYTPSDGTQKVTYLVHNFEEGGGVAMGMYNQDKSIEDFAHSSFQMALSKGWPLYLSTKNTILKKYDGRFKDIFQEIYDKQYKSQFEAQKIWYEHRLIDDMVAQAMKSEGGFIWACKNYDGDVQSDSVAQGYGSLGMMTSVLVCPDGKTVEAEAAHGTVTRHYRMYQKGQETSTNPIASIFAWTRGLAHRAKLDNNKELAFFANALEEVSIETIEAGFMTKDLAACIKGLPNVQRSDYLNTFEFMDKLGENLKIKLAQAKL
GASC1 inh: inhibitors of GASC-1 (KDM4C) histone demethylase, primary screen, biochemical, single concentration HTS. Lysine-specific demethylase 4C (Homo sapiens), Q9H3R0. GST-KDM4C 2-372, H3K9me3 peptide, LANCE TR-FRET. inhibition, % at 12.5 µM. 96,000 tested, 0.15% active;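 active = mean replicate inhibition above about 25%, with at least 55% of replicates also reaching it, limit read from the data, passing the limit was not always enough; inconclusive = only one of those two conditions met; inactive = neither condition met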
Target sequence (Q9H3R0 2-372 limits assumed): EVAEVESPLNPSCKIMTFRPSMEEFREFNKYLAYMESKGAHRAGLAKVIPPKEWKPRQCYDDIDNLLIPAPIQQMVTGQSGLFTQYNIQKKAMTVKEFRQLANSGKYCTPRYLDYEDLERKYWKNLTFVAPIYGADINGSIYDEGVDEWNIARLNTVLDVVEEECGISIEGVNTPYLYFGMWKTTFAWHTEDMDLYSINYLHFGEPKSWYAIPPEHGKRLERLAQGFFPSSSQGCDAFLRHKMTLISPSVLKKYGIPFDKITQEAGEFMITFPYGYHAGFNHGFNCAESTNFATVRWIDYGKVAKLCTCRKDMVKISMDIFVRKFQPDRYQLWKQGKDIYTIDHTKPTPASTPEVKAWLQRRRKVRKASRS
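Test system – GST-tagged GASC-1 (JMJD2C) catalytic fragment, aa 2-372 · Medium – HEPES buffer, pH 7.5, plus ascorbate · Reagent – H3K9me3 peptide with Fe(II)/2OG · Compound – one test concentration per compound · Timing – 30 min reaction, 60 min detection, RT · Technique – TR-FRET with Eu antibody and ULight streptavidin, EDTA stop · Read-out basis – inhibition from TR-FRET ratio decrease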
T cruzi growth-2: T. cruzi intracellular proliferation inhibitors, confirmation, cell-based, NIH3T3 host, beta-gal parasite, luminescence, cherry-pick. shares compounds with T cruzi growth-1. T. cruzi beta-gal in NIH3T3, GalScreen luminescence, 90 h. inhibition, % at 8.35 µM. 5,600 tested, 72% active. AID 651739, 2012;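 active = mean replicate inhibition above about 95% and at least 55% of replicates individually reaching it, limit read from the data; inconclusive = only one of the two criteria is met; inactive = neither criterion is met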
T cruzi growth-3: inhibitors of intracellular T. cruzi replication, confirmation, NIH3T3 host cells, beta-gal parasites, cherry-pick, set 2 | inhibition, % at 2.09 µM | T. cruzi beta-gal in NIH3T3, GalScreen luminescence, 90 h | 5,600 tested, 21% active | AID 651740, 2012 | shares compounds with T cruzi growth-1;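 active = mean inhibition above about 95%, with at least 55% of replicates also reaching it, limit read from the data; inconclusive = meets just one of the two conditions; inactive = meets neither condition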;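 note: plate controls were neutral control median for no effect and positive control median for full effect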
3T3 cytotox: cytotoxicity in mouse NIH/3T3 fibroblasts, confirmation, cytotoxicity control for T. cruzi proliferation inhibitor project, cell-based, cherry-pick, single point. shares compounds with T cruzi growth-1. AID 651742, 2012. 5,600 tested, 14% active. NIH/3T3 viability, CellTiter-Glo ATP luminescence, 90 h. cytotoxicity (signal decrease), % at 8.35 µM;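 active = mean signal decrease across replicates above about 35% based on untreated-well scatter, with enough replicates individually passing, limit read from the data; inconclusive = no rule stated though some were filed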;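 note: 0% = median of neutral control wells and 100% = median of positive control wells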
NIH3T3 tox 2: NIH/3T3 fibroblast cytotoxicity, confirmation, cytotoxicity control, cell-based, cherry-pick, single point, set 2; shares compounds with T cruzi growth-1; NIH/3T3 viability, CellTiter-Glo ATP luminescence, 90 h; inhibition, % at 24.9 µM; 5,600 tested, 56% active;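 active = mean loss of cell viability signal at or above a set limit, and enough replicates individually reaching it; inconclusive = meets only the mean limit or only the replicate share; inactive = meets neither condition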;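 note: 0% = median of neutral control wells and 100% = median of positive control wells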
Active calls of the source: *; ? = inconclusive; nt = no result shown. This is a sample that favours compounds with a hit; in the whole collection about 5.8% have one here.

SMILES	Pf Dd2 growth	T cruzi growth-1	IDH1 R132H inh	GASC1 inh	T cruzi growth-2	T cruzi growth-3	3T3 cytotox	NIH3T3 tox 2
COc1ccccc1C(=O)Nc1ccc2c(c1)OC[C@@H](C)N(C)C[C@@H](C)[C@H](OC)CN(C)C2=O	-30.5	-63.8	-0.4	0.7	nt	nt	nt	nt
C[C@H](CO)N1C[C@H](C)[C@H](CN(C)C(=O)Cc2ccccc2)Oc2cc(C#Cc3ccccc3F)ccc2S1(=O)=O	-25.1	126.6*	-1.2	2.1	95.2*	74.4	20.7	?
C[C@@H]1CN([C@@H](C)CO)C(=O)c2cc(NC(=O)Nc3ccc(F)cc3)ccc2O[C@@H](C)CCCCO[C@H]1CN(C)Cc1ccc(C(F)(F)F)cc1	?	109.5*	-0.9	-0.4	99.6*	112.2*	25.2	19.3
COc1ccc(C#Cc2ccc([C@@H]3[C@@H](CO)N4CCCCN(Cc5ccccc5F)C[C@H]34)cc2)cc1	-79.6	-28.9	nt	-0.8	nt	nt	nt	nt
CO[C@@H]1CN(C)C(=O)c2ccc(NS(=O)(=O)c3cccc(F)c3)cc2OC[C@H](C)N(Cc2cc(F)ccc2F)C[C@@H]1C	-23.0	nt	0.2	0.6	nt	nt	nt	nt
C[C@@H]1CCCCO[C@H](CN(C)S(=O)(=O)c2ccc(F)cc2)[C@H](C)CN([C@H](C)CO)C(=O)c2cc(NS(=O)(=O)c3ccc(Cl)cc3)ccc2O1	-56.8	100.4*	0.8	2.2	103.2*	110.2*	-7.5	-12.5
Cc1cccc(-c2ccc(C3[C@@H]4CN(Cc5ccccc5F)C[C@H]3N4)cc2)c1 (some centres undefined)	7.3	nt	nt	0.7	nt	nt	nt	nt
CCCN1C[C@@H](C)[C@H](OC)CN(C)C(=O)c2cc(NS(=O)(=O)c3ccccc3)ccc2OC[C@H]1C	-65.8	91.4*	0.1	0.7	97.7*	40.6	2.3	-4.7
CC(C)C(=O)Nc1ccc2c(c1)C(=O)N(C)[C@@H]1CC[C@@H](CC(=O)NCc3ccccc3)O[C@H]1CO2	-4.0	71.9	nt	-0.2	nt	nt	nt	nt
Cc1ccc(S(=O)(=O)N(C)C[C@@H]2Oc3cc(-c4cccc(F)c4)ccc3S(=O)(=O)N([C@@H](C)CO)C[C@H]2C)cc1	-70.2	123.6*	-2.7	-3.7	101.8*	107.0*	47.8*	55.2*
OC[C@H]1[C@H](c2ccc(C#Cc3ccccc3)cc2)[C@H]2CN(CC3CCOCC3)CCCCN21	-57.5	102.5*	nt	-1.3	108.8*	86.6	75.9*	104.9*
Cn1cnc(S(=O)(=O)N2CCCCN3[C@H](CO)[C@H](c4ccc(-c5ccccc5)cc4)[C@@H]3C2)c1	29.0	55.2	nt	-1.2	nt	nt	nt	nt
CC(C)CC#Cc1ccc2c(c1)O[C@@H](CN(C)C(=O)C1CCCCC1)[C@H](C)CN([C@@H](C)CO)S2(=O)=O	-75.3	122.2*	nt	-0.2	103.7*	104.1*	19.3	104.8*
Cc1ccc(S(=O)(=O)Nc2ccc3c(c2)C(=O)N([C@@H](C)CO)C[C@@H](C)[C@@H](CN(C)S(=O)(=O)c2c(C)noc2C)OCCCC[C@@H](C)O3)cc1	-25.9	98.2*	0.2	0.3	107.1*	57.6	16.6	-9.0
O=S(=O)(c1ccc(F)cc1)N1C[C@H]2[C@@H](c3ccccc31)[C@H](CO)N2Cc1ccccc1Cl	-69.2	107.7*	nt	-5.3	101.8*	94.0	25.5	38.2*
C[C@H](CO)N1C[C@H](C)[C@@H](CN(C)Cc2ccc(Cl)c(Cl)c2)Oc2c(NC(=O)Nc3ccc(C(F)(F)F)cc3)cccc2C1=O	-18.1	?	1.2	-0.5	31.0	-21.5	6.6	4.6
C[C@H](CO)N1C[C@H](C)[C@@H](CN(C)Cc2ccccc2)Oc2ccc(NC(=O)NC3CCCCC3)cc2C1=O	5.8	-8.7	nt	4.2	nt	nt	nt	nt
Cc1ccc(-c2ccc3c(c2)O[C@H](CN(C)C(=O)C2CCC2)[C@H](C)CN([C@@H](C)CO)S3(=O)=O)cc1	-50.4	120.8*	nt	2.5	83.3	73.2	41.0*	77.5*
C[C@@H]1CN([C@H](C)CO)S(=O)(=O)c2ccc(C#CCC3CCCC3)cc2O[C@@H]1CN(C)C(=O)c1ccccn1	-59.3	109.9*	-1.5	0.2	100.3*	29.3	51.2*	103.9*
COCC#Cc1ccc([C@H]2[C@@H](CO)N3CCCCN(S(=O)(=O)c4ccc(OC)cc4)C[C@@H]23)cc1	-45.6	?	nt	-0.5	99.9*	42.4	33.9	33.6*
O=C(NC1CCCCC1)N[C@@H]1CC[C@@H](CC(=O)N2CCOCC2)O[C@@H]1CO	23.7	nt	0.2	7.5	nt	nt	nt	nt
C[C@@H]1CCCCO[C@@H](CN(C)C(=O)Nc2cccc3ccccc23)[C@@H](C)CN([C@@H](C)CO)C(=O)c2cc(NS(=O)(=O)c3ccc(Cl)cc3)ccc2O1	-77.1	98.6*	nt	0.5	103.2*	93.3	-2.8	4.3
COc1cccc(S(=O)(=O)N(C)C[C@@H]2Oc3ncc(C#CCN(C)C)cc3C(=O)N([C@@H](C)CO)C[C@H]2C)c1	-7.8	102.8*	-0.8	9.6	95.5*	93.1	2.4	3.5
C[C@@H]1CN([C@H](C)CO)C(=O)c2cc(NC(=O)C3CC3)ccc2O[C@@H]1CN(C)S(=O)(=O)c1ccccc1	0.6	nt	2.0	-0.3	nt	nt	nt	nt
CO[C@H]1CN(C)C(=O)c2cc(NC(=O)c3ccc(Oc4ccccc4)cc3)ccc2OC[C@@H](C)NC[C@H]1C	-55.4	-80.4	-0.1	6.0	nt	nt	nt	nt
SMILES	Pf Dd2 growth	T cruzi growth-1	IDH1 R132H inh	GASC1 inh	T cruzi growth-2	T cruzi growth-3	3T3 cytotox	NIH3T3 tox 2
C[C@@H]1CCCCO[C@@H](CN(C)C(=O)Nc2ccc(C(F)(F)F)cc2)[C@@H](C)CN([C@H](C)CO)C(=O)c2cc(NC(=O)NC3CCCCC3)ccc2O1	-63.9	nt	-2.3	-0.6	nt	nt	nt	nt
C[C@H]1CN([C@@H](C)CO)S(=O)(=O)c2ccc(C3=CCCCC3)cc2O[C@@H]1CN(C)C(=O)Cc1ccccc1	-47.2	79.2	0.0	-2.5	nt	nt	nt	nt
COc1cc(C(=O)NC(C)C(=O)O)cc(OC)c1OC (centres undefined)	nt	nt	1.4	nt	nt	nt	nt	nt
C[C@@H]1CN([C@H](C)CO)C(=O)c2cccc(NC(=O)Nc3ccccc3)c2O[C@@H]1CN(C)C(=O)Nc1ccccc1	-40.6	64.3	nt	-0.4	nt	nt	nt	nt
O=C(c1cnccn1)N1CC(=O)N2[C@H](CO)[C@@H](c3ccc(-c4cccc(F)c4)cc3)[C@H]2C1	4.1	nt	nt	0.0	nt	nt	nt	nt
OC[C@H]1[C@@H](c2ccc(-c3ccc(F)cc3)cc2)[C@@H]2CN(CCC(F)(F)F)CCCCN12	-78.8	94.3	nt	-0.9	nt	nt	nt	nt
COc1cccc(CN2CCCCN3[C@H](CO)[C@H](c4ccc(-c5cccc(C#N)c5)cc4)[C@@H]3C2)c1	-63.5	110.9*	nt	-3.0	108.0*	100.8*	11.0	102.5*
